The source made the active and inactive calls. The rule behind the calls is not given here.
Experiments:
CHO = test: Effect on cAMP production in adenosine receptor-deficient wild type CHO cells; assay type: functional, cell-based; conditions: Cricetulus griseus
[1] = molecular target: T1, Adenosine receptor A1 (Homo sapiens) (UniProt P30542); test: (§1) Antagonist activity at human recombinant adenosine A1 receptor expressed in CHO cells assessed as inhibition of NECA-mediated reduction of intracellular [3H]-cAMP accumulation incubated for 15 mins prior to NECA induction measured after 30 mins by liquid scintillation spectrometric analysis in presence of forskolin; assay type: functional, cell-based
T1 sequence (whole entry): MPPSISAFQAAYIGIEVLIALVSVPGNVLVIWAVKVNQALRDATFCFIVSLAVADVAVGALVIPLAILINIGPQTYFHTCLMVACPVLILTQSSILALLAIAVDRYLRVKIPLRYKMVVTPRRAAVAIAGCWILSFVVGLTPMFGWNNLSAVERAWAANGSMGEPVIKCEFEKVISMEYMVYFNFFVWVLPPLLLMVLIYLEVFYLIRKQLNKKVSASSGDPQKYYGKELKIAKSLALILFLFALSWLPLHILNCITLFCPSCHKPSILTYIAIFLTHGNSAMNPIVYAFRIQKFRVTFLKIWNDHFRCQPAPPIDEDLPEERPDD
Procedure, shortened: (§2)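 CHO cells stably expressing human A1 receptor were plated for 24 h, then preincubated 15 min at 37 °C in DMEM with ADA (1 U/mL) and Ro20-1724 (20 µM). Compound (1 nM–10 µM) was added for 15 min, then 10 nM NECA with 1 µM forskolin for 15 min. Lysis was in 0.4 N HCl. cAMP was measured by [3H]cAMP competition with bovine adrenal binding protein, as % of forskolin level. IC50 from ≥3 experiments, duplicates.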

Adenosine receptor A1 [2] = molecular target: T2, Adenosine receptor A1 (Homo sapiens, UniProt P30542); test: as §1; assay type: functional, cell-based; procedure, shortened: as §2
T2 sequence (P30542 whole entry): T1 sequence (whole entry)

Adenosine receptor A3 = molecular target: T3, Adenosine receptor A3 (Homo sapiens, UniProt P0DMS8); test: Displacement of [125I]AB-MECA from human adenosine A3 receptor expressed in CHO cell membrane after 90 mins; assay type: cell membranes
T3 sequence (P0DMS8 whole entry): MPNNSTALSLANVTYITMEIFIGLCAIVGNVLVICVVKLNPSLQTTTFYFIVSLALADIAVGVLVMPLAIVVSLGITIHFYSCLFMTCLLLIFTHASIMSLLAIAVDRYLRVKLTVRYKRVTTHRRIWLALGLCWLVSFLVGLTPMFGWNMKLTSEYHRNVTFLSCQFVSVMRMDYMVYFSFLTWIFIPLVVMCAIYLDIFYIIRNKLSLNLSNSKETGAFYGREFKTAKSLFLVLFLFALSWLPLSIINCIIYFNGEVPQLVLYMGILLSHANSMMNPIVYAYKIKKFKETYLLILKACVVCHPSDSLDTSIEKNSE

Adenosine receptor A2a = Adenosine receptor A2a (Homo sapiens, UniProt P29274); test: Displacement of [3H]NECA from human adenosine A2A receptor expressed in CHO cell membrane after 90 mins; assay type: cell membranes
Adenosine receptor A2a, sequence (P29274 whole entry): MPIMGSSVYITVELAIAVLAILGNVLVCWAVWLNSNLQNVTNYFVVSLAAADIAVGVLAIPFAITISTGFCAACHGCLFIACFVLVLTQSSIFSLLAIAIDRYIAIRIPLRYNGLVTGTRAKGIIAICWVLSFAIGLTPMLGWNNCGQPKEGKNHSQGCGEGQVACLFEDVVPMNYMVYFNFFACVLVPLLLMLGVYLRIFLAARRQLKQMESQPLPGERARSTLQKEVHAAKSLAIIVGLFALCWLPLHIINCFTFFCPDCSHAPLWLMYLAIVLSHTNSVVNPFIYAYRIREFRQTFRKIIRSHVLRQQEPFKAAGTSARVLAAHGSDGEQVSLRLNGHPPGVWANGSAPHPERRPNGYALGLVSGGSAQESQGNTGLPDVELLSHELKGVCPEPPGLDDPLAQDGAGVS

Adenosine receptor A1 [3] = molecular target: T2, Adenosine receptor A1; test: Displacement of [3H]DPCPX from human adenosine A1 receptor expressed in CHO cell membrane after 180 mins; assay type: cell membranes

Compound | Activity (CHO) | inhibition [1] | IC50 (Adenosine receptor A1 [2]) | Ki (Adenosine receptor A3) | Ki (Adenosine receptor A2a) | Ki (Adenosine receptor A1 [3])
O=C(C(=O)c1cn(Cc2ccccc2)c2ccccc12)c1ccco1 | inactive | Dose-dependent effect | 291 nM | > 1000 nM | > 10000 nM | 343 nM
O=C(Nc1ccccc1)C(=O)c1cn(Cc2ccccc2)c2ccccc12 | inactive |  |  | > 1000 nM | > 10000 nM | > 10000 nM
O=C(NCc1ccccc1)c1cn(Cc2ccccc2)c2ccccc12 | inactive |  |  | > 1000 nM | > 10000 nM | > 10000 nM
O=C(C(=O)c1cn(Cc2ccccc2)c2ccccc12)c1ccccc1 | inactive | Dose-dependent effect | 404 nM | > 1000 nM | > 10000 nM | 162 nM
O=C(Nc1ccccc1)c1cn(Cc2ccccc2)c2ccccc12 | inactive |  |  | > 1000 nM | > 10000 nM | > 10000 nM
O=C(NCc1ccccc1)C(=O)c1cn(Cc2ccccc2)c2ccccc12 | inactive |  |  |  |  | 
O=C(C(=O)c1cn(Cc2ccccc2)c2ccccc12)c1cccs1 | inactive |  |  | > 1000 nM | > 10000 nM | > 10000 nM
